According to ChEMBL document CHEMBL1124374, “Enkephalinase inhibitors. 1. 2,4-Dibenzylglutaric acid derivatives” (J Med Chem, 1989):
Blank lines part the entries; values can stand above or below the compound they belong to. Calls of active or inactive are those of the source.

Key:
Neprilysin [1] = molecular target: T1, Neprilysin (Rattus norvegicus, UniProt P07861); assay: Inhibition of enkephalinase activity in synaptic membranes prepared from rat striatum; type: cell membranes
T1 sequence (P07861 whole entry): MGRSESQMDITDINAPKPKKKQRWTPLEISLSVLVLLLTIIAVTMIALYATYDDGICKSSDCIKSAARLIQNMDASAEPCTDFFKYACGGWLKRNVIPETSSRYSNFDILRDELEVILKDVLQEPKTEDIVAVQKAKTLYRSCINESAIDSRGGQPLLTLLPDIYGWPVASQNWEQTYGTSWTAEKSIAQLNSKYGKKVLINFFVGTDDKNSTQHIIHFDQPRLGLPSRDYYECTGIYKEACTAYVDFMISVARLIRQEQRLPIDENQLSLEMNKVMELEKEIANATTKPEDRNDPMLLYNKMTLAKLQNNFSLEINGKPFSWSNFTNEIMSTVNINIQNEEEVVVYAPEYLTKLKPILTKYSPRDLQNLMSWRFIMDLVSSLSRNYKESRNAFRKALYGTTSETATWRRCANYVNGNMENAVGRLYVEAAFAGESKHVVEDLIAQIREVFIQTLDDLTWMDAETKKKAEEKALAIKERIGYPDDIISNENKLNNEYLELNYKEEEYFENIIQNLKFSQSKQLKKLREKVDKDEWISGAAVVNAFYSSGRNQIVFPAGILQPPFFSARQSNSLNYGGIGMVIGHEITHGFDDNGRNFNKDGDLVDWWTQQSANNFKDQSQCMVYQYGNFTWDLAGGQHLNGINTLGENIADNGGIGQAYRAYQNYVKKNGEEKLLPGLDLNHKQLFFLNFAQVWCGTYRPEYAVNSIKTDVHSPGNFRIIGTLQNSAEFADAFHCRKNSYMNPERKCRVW

Neprilysin [2] = molecular target: T2, Neprilysin (Oryctolagus cuniculus, UniProt P08049); assay: (§1) Inhibition of enkephalinase activity in membranes prepared from rabbit
T2 sequence (P08049 whole entry): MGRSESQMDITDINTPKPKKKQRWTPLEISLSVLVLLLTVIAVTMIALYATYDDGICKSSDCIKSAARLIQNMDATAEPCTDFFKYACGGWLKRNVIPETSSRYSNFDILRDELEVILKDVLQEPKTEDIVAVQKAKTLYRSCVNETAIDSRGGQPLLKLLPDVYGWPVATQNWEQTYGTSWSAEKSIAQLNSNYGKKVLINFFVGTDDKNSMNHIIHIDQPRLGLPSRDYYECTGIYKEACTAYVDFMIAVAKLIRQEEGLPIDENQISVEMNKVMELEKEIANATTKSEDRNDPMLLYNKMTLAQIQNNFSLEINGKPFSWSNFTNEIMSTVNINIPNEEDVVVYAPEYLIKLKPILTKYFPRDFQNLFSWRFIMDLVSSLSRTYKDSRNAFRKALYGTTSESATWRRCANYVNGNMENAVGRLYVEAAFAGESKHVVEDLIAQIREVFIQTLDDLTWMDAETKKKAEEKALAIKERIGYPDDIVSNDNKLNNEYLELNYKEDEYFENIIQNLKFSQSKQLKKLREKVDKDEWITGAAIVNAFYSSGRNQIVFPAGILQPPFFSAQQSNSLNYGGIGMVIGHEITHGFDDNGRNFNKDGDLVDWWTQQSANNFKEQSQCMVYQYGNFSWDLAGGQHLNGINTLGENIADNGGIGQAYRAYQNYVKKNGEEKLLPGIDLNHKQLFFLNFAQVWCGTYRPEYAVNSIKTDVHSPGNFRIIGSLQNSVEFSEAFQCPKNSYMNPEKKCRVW

Mus musculus [3] = assay: Tail-flick latency observed in CF-1 mice after the administration (30 mg/kg) followed by icv administration of DAEM ([D-Ala2,Met5]enkephalin); type: functional
In short: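 Male CF-1 mice (20–22 g) given test agent or vehicle sc, followed immediately by icv DAEM (1 μg) or vehicle. Tail-flick latency measured 30 min later, cutoff 10 s, n = 10.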

Mus musculus [4] = assay: Hot-plate jump-latency activity in mouse 15 minutes after subcutaneous administration; type: functional; conditions: sc, 0.25 h, read-out: MED
In short: (§2)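 Male CF1 mice (18–23 g) dosed icv or sc; 15 min later placed singly on a copper hot plate held at 55 °C. Latency to jump recorded, cutoff 240 s. MED = minimum effective dose. ED200 = dose doubling jump latency.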

Neprilysin [5] = molecular target: T2, Neprilysin; assay: as §1; remark: listed apart in the source
In short: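 Rabbit protease 24.11 (15 ng protein) incubated 10 min at 37 °C with [Tyr-3H]Leu-enkephalin plus unlabeled Leu-enkephalin (1 μM final) in 50 mM Tris-HCl, pH 6.5. Stopped with TFA. Tyr-Gly-Gly product separated from substrate by C4 reverse-phase HPLC (isocratic, 0.09% TFA/acetonitrile). Fractions counted by scintillation.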

[6] = molecular target: T3, Aminopeptidase N (Sus scrofa) (UniProt P15145); assay: Inhibition of aminopeptidase; IA is inactive
T3 sequence (whole entry): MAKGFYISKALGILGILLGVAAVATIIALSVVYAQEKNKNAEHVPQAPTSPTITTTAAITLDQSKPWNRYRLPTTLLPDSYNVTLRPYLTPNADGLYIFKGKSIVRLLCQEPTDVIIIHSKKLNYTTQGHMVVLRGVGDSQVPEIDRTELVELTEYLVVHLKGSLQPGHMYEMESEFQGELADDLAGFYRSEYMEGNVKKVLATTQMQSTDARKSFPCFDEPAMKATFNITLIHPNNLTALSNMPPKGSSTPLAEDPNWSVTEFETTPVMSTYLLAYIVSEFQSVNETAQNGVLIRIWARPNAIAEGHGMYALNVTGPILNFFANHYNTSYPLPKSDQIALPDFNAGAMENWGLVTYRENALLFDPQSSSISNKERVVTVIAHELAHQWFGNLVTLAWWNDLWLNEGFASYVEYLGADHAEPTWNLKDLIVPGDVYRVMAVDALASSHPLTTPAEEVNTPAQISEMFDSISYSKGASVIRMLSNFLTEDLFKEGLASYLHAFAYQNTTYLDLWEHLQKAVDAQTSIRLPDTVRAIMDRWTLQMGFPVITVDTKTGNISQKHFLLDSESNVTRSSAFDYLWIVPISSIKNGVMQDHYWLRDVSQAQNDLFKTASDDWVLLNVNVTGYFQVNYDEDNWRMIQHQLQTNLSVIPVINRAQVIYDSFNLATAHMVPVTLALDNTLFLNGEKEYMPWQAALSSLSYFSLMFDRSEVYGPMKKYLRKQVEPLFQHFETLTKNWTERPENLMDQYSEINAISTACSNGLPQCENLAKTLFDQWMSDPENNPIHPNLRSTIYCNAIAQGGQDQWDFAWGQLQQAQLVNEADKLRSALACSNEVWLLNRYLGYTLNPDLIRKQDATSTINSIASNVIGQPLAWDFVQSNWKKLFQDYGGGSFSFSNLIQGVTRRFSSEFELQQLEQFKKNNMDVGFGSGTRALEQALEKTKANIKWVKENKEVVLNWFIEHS
In short: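 Kidney cortex membranes (75 μg protein) incubated 15 min at 37 °C in 50 mM Tris, pH 7.4, with 0.8 mM L-leucine p-nitroanilide (final). Reaction stopped with TCA, tubes centrifuged, p-nitroaniline read as OD at 410 nm.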

Mus musculus [7] = assay: Stretching activity in male CF-1 mice, after the intra peritoneal administration of acetic acid and subcutaneous administration of compound; type: functional; conditions: sc
In short: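 Male CF-1 mice (18–22 g), twelve per dose of agent or vehicle, dosed sc 15 min before ip 3% aqueous acetic acid at 10 mL/kg. Five minutes after irritant, stretching episodes counted over 10 min. ED50 derived from these counts.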

Mus musculus [8] = assay: Doubling of hotplate jump-latency activity in mouse after subcutaneous administration is determined; type: functional; in short: as §2
[9] = molecular target: Mu-type opioid receptor (Mus musculus) (UniProt P42866); assay: Ability to displace tritium-labeled naloxone at opioid receptor, at 10 uM concentration
Mu-type opioid receptor (Mus musculus), sequence (P42866 whole entry): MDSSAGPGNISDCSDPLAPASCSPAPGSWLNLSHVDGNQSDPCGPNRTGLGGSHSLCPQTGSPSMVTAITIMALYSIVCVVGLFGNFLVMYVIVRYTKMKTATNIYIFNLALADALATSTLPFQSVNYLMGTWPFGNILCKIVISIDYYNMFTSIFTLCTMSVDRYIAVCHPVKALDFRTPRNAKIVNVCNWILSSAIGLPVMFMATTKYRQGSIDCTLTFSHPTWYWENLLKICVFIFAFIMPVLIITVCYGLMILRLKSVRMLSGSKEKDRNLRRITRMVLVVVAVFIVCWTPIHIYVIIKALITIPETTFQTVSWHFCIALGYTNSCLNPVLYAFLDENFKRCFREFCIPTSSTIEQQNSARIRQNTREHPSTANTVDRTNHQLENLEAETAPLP

SMILES: O=C(O)CC(=O)NC(Cc1ccccc1)CC(Cc1ccccc1)C(=O)O (centres undefined)
- IC50 (Neprilysin [2]): 62 nM

SMILES: CC1(C)O[C@H]2[C@H](COC(=O)CCNC(=O)[C@H](Cc3ccccc3)C[C@@H](Cc3ccccc3)C(=O)O)OC(=O)[C@H]2O1
- Reaction time (Mus musculus [3]): 9.8 s
- minimal effective dose (Mus musculus [4]): > 30 mg/kg

SMILES: O=C(O)CCC(=O)NC(Cc1ccccc1)C[C@@H](Cc1ccccc1)C(=O)O (some centres undefined)
- IC50 (Neprilysin [2]): 2 nM

SMILES: CC(C)C[C@H](NP(=O)(O)O[C@@H]1O[C@@H](C)[C@H](O)[C@@H](O)[C@H]1O)C(=O)N[C@@H](Cc1c[nH]c2ccccc12)C(=O)O [PHOSPHORAMIDON]
- IC50 (Neprilysin [2]): 0.4 nM
- IC50 (Neprilysin [1]): 0.6 nM

SMILES: O=C(O)CCNC(=O)C(Cc1ccccc1)CC(Cc1ccccc1)C(=O)O (centres undefined)
- IC50 (Neprilysin [1]): 18 nM

SMILES: O=C(O)CCCNC(=O)[C@H](Cc1ccccc1)C[C@@H](Cc1ccccc1)C(=O)O
- IC50 (Neprilysin [5]): 1.4 nM

SMILES: COc1cc(CNC(=O)C(CS)Cc2ccccc2)ccc1O (centres undefined)
- inhibition [6]: inactive
- IC50 (Neprilysin [5]): 9 nM
- ED50 (Mus musculus [7]): 5.5 mg/kg
- ED200 (Mus musculus [8]): 6 mg/kg
- inhibition [9]: 30%

SMILES: CC1(C)O[C@@H]2O[C@@H](COC(=O)CCNC(=O)[C@H](Cc3ccccc3)C[C@@H](Cc3ccccc3)C(=O)[O-])[C@H]3OC(C)(C)O[C@H]3[C@@H]2O1.[Na+]
- Reaction time (Mus musculus [3]): 8.1 s
- minimal effective dose (Mus musculus [4]): > 30 mg/kg

Continued, values first:

- IC50 (Neprilysin [1]): 4 nM
SMILES: O=C(O)CNC(=O)[C@H](Cc1ccccc1)C[C@@H](Cc1ccccc1)C(=O)O

- IC50 (Neprilysin [1]): 4 nM
SMILES: O=C(O)C(CSCc1ccccc1)NC(=O)[C@H](Cc1ccccc1)C[C@@H](Cc1ccccc1)C(=O)O (some centres undefined)

- IC50 (Neprilysin [1]): 90 nM
SMILES: O=C(O)c1cccc(NC(=O)[C@@H](Cc2ccccc2)C[C@H](Cc2ccccc2)C(=O)O)c1

- IC50 (Neprilysin [1]): > 1000 nM
SMILES: N#CCCNC(=O)C(Cc1ccccc1)CC(Cc1ccccc1)C(=O)O (centres undefined)

- IC50 (Neprilysin [1]): 6 nM
SMILES: O=C(O)C(COCc1ccccc1)NC(=O)[C@H](Cc1ccccc1)C[C@@H](Cc1ccccc1)C(=O)O (some centres undefined)

- IC50 (Neprilysin [1]): 29 nM
SMILES: O=C(O)C(Cc1ccccc1)NC(=O)[C@H](Cc1ccccc1)C[C@@H](Cc1ccccc1)C(=O)O (some centres undefined)

- IC50 (Neprilysin [2]): 12 nM
SMILES: O=C(O)CCCC(=O)NC(Cc1ccccc1)CC(Cc1ccccc1)C(=O)O (centres undefined)

- IC50 (Neprilysin [1]): 38 nM
SMILES: O=C(O)c1cc(NC(=O)[C@H](Cc2ccccc2)C[C@@H](Cc2ccccc2)C(=O)O)ccc1O

- IC50 (Neprilysin [1]): 1000 nM
SMILES: O=C(O)CCNC(=O)C(CC1CCCCC1)CC(CC1CCCCC1)C(=O)O (centres undefined)
